In the library only some 2.3% were active in any assay of this set; here they are far more common.
TRPC6 inh = blocks the mouse TRPC6 cation channel | Q61143 | HEK293-TRPC6, membrane potential dye, ACh-evoked depolarization; active compounds read low | B-score at 10 µM | 1.1% of 310,000 active | AID 2553;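 active means B-score under library mean minus 3 SD, initial fluorescence not abnormally high, positive integrated signal ratio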;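 further: B-score derived from integrated fluorescence ratio over the kinetic read; more negative B-score means stronger inhibition of depolarization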
Target sequence (Q61143 whole entry, looked up): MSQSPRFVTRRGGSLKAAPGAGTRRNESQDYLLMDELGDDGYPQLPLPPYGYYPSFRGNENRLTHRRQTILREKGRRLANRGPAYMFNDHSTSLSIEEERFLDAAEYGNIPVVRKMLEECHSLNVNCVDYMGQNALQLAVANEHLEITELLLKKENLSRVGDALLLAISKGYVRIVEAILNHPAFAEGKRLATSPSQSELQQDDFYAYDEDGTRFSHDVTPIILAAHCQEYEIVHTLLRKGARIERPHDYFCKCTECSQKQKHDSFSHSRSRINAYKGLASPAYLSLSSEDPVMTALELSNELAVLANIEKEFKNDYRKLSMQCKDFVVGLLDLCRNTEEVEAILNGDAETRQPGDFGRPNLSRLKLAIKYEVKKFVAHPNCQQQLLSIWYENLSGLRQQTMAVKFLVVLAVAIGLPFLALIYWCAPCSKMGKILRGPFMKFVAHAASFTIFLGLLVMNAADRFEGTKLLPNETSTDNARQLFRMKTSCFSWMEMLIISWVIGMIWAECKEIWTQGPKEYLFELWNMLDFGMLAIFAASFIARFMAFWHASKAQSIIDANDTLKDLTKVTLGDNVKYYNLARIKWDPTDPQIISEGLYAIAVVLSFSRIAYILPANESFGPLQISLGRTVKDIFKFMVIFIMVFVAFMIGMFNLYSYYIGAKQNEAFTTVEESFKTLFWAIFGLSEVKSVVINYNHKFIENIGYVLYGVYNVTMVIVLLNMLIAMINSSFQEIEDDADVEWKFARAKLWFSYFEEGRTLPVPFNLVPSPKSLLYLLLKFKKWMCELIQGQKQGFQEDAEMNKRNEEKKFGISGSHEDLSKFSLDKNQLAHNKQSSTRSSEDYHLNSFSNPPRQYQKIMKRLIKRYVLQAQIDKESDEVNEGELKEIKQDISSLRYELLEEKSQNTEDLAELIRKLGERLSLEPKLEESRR
TRPC6 act = activators of mouse TRPC6 channel | 0.13% of 310,000 active | HEK293-TRPC6 membrane potential dye fluorescence; active compounds read high | B-score at 10 µM | Q61143;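 active means B-score of the integrated fluorescence ratio above library mean plus 3 SD, and starting fluorescence ratio within library mean plus 5 SD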;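 further: higher score means more depolarization so channel activation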
TRPC4 agonist = activators of mouse TRPC4 channel; HEK293 TRPC4beta/mu-opioid, Fluo4 calcium fluorescence; active compounds read high; B-score at 10 µM; 0.49% of 310,000 active; AID 2237;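 active means B-score above 5 SD of library B-scores, and initial fluorescence ratio not above library mean plus 5 SD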;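 further: positive B-score marks a calcium rise read as TRPC4 activation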
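Assay system – TRPC4beta and mu-opioid receptor HEK293 stable cells · Measured by – Fluo4 fluorescence, kinetic · Schedule – dye loading 45 min room temperature, 110 s kinetic read · Read-out – B-scored integrated calcium fluorescence ratio · Controls – buffer and maximal DAMGO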
TRPC4 PAM = allosteric potentiators of mouse TRPC4 channel; HEK293 TRPC4beta/mu-opioid, DAMGO EC20, Fluo-4 Ca2+ flux; active compounds read high; Q9QUQ5; 0.42% of 310,000 active; B-score at 10 µM;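 active means B-score of calcium response area above 5 SD of library B-scores, with initial fluorescence ratio within 5 SD of library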;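 further: B-score of integrated fluorescence ratio over time as area under calcium response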
TRPC4 inh = inhibitors of mouse TRPC4 channel | B-score at 10 µM | HEK293 TRPC4beta/mu-opioid, DAMGO-evoked Fluo4 calcium flux; active compounds read low | 0.39% of 300,000 active | Q9QUQ5;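 active means B-score over 3 SD under the library average, no early fluorescence shift, positive overall ratio signal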
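Signal: kinetic Fluo4 fluorescence imaging of calcium influx. Material: stable TRPC4beta/mu-opioid receptor HEK293 cells. Probe or stimulus: DAMGO in two steps, submaximal then maximal.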
FID counter = displaces DNA intercalator in HCV helicase counter-screen. 0.17% of 290,000 active. inhibition, % at 7.9 µM. DNA fluorescent intercalator displacement, fluorescence. AID 1845; in the data active means inhibition above about 37%;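 further: 0% = vehicle and 100% = reference compound; higher means more ethidium bromide displaced from hairpin DNA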
TRPC4 sel inh 2 = second selectivity test of TRPC6 inhibitors: effect on mouse TRPC4; shares compounds with TRPC6 inh; HEK293 TRPC4/MOR, membrane potential dye fluorescence; channel activated by saturating DAMGO dose; inhibition, % at 10 µM; 42% of 920 active; AID 2776;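 active means compounds whose fluorescence signal differed from control wells by over 3 SD, either direction, in both duplicate plates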
TRPC4 spec = selectivity of TRPC6 inhibitors: effect on mouse TRPC4; AID 2777; shares compounds with TRPC6 inh; activity change, negative = inhibition, % at 10 µM; HEK293 TRPC4/mu-opioid, membrane potential fluorescence; 61% of 920 active;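 active means rise or fall in signal beyond 3 SD of buffer-only wells in both replicate plates, either sign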;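 further: integrated kinetic ratio of fluorescence range over baseline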
HEK293 MPD ctr 2-1 = parental HEK293 nonspecific activity of TRPC6 inhibitors, second screen; shares compounds with TRPC6 inh; parental HEK293 membrane potential dye fluorescence; maximal acetylcholine challenge after compound addition; signal change vs control, % at 10 µM; 31% of 920 active;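 active means membrane potential signal moving either way by over 3 SD of the maximum-effect control, in both duplicate plates, meaning non-specific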
HEK293 MPD ctr-1 = checks TRPC6 inhibitor effects in parental HEK293 cells. 60% of 920 active. AID 2780. parental HEK293 membrane potential dye fluorescence. shares compounds with TRPC6 inh. membrane potential signal change, % at 10 µM;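 active means membrane potential signal shifting up or down by more than 3 SD of buffer-only wells, on both duplicate plates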
HEK293 MPD ctr-2 = parental HEK293 nonspecific activity of TRPC6 modulators; shares compounds with TRPC6 inh; membrane potential dye fluorescence; membrane potential signal change, % at 10 µM; 51% of 2,400 active; AID 488924;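 active means membrane potential signal moves up or down beyond 5 SD from buffer-only wells, on both duplicate plates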
HEK293 MPD ctr 2-2 = second check of TRPC6 modulator effects in parental HEK293 cells; 14% of 2,400 active; shares compounds with TRPC6 inh; AID 488926; inhibition, % at 10 µM; membrane potential dye fluorescence; after compound, maximal acetylcholine stimulation;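 active means membrane potential signal drops by more than 5 SD from the mean control signal, in both duplicate plates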;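 further: plate controls were acetylcholine ECmax control wells for no effect and buffer only wells for full effect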
TRPC4/MOR mod = mouse TRPC4 off-target activity of TRPC6 modulators; shares compounds with TRPC6 inh; HEK293 TRPC4/mu-opioid, membrane potential fluorescence; percent change from control (negative = decrease, positive = increase), % at 10 µM; 69% of 2,400 active; AID 488927;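 active means membrane potential signal moved up or down beyond 5 SD of buffer control wells, in both duplicate plates, actives on both sides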;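 further: plate controls were assay buffer wells for no effect and DAMGO maximal-effect wells for full effect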
TRPC4/MOR inh 2 = second check of whether TRPC6 modulators also affect mouse TRPC4 | shares compounds with TRPC6 inh | HEK293 TRPC4/mu-opioid, membrane potential dye fluorescence; stimulated with maximal-effect DAMGO | inhibition, % at 10 µM | 55% of 2,400 active;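 active means drop in membrane potential signal beyond 5 SD of the control wells in both duplicate plates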;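 further: TRPC4 counter screen for TRPC6 hits run under conditions tuned for TRPC6 not TRPC4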
TRPC6 inh conf = mouse TRPC6 inhibitor confirmation; shares compounds with TRPC6 inh; HEK293-TRPC6, membrane potential dye, ACh-evoked depolarization; inhibition, % at 10 µM; 43% of 3,300 active; AID 488960;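 active means fluorescence ratio falls more than 5 SD below the full-stimulation control mean, in both duplicate runs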;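 further: integrated fluorescence ratio of peak minus minimum over baseline after agonist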
TRPC6 act conf = confirmation of mouse TRPC6 activators; activation, % at 10 µM; 11% of 2,800 active; HEK293-TRPC6 membrane potential dye fluorescence, FDSS; AID 488961; shares compounds with TRPC6 inh;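 active means ratio signal rise beyond 5 SD above unstimulated control wells' mean, seen in both duplicate runs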;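 further: plate controls were buffer EC0 wells for no effect and acetylcholine ECmax response for full effect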
The depositor's hits bear a star; i = inactive; · = no result given.

SMILES	TRPC6 inh	TRPC6 act	TRPC4 agonist	TRPC4 PAM	TRPC4 inh	FID counter	HEK293 MPD ctr-2	HEK293 MPD ctr 2-2	TRPC4/MOR mod	TRPC4/MOR inh 2	TRPC6 inh conf	TRPC6 act conf	others
N=c1c(C(=O)NCc2ccc3c(c2)OCO3)cc2c(=O)n3ccccc3nc2n1Cc1cccnc1	i	i	i	i	i	7	·	·	·	·	·	·
COc1ccc(C)c2sc(N(CCN(C)C)C(=O)c3cccc(N4C(=O)CCC4=O)c3)nc12	-6.4*	i	68*	i	i	·	i	i	-18%*	44%*	i	i
N#CC1(NC(=O)CSc2nnc(-c3ccccc3F)n2N)CCCCC1	i	i	i	i	i	·	·	·	·	·	·	·
Cc1nc2sccn2c(=O)c1S(=O)(=O)Nc1ccc(N2CCN(S(C)(=O)=O)CC2)cc1	i	i	i	i	i	-4	·	·	·	·	·	·
Cc1ccccc1Nc1c(-c2ccncc2)nc2ccc(Cl)cn12	-5.8*	i	i	i	i	-21	i	i	-16%*	70%*	i	i
OCC1CCCN(Cc2cn(Cc3ccccc3)nc2-c2cc3ccccc3o2)C1 (configuration not stated)	i	i	i	i	i	27	·	·	·	·	·	·
NCC12CC3CC(C1)CC(c1ccc(Cl)cc1)(C3)C2	-7.1*	i	61*	i	i	18	·	·	·	·	72%*	i	TRPC4 sel inh 2=31%*;TRPC4 spec=i;HEK293 MPD ctr 2-1=i;HEK293 MPD ctr-1=-136%*
COc1cc(C(=O)OCC(=O)Nc2c(F)c(F)c(F)c(F)c2F)cc(OC)c1OC	-5.4*	i	i	i	i	-14	i	i	i	i	i	i
O=C1N/C(=N\S(=O)(=O)Cc2ccccc2)S/C1=C/c1cc([N+](=O)[O-])ccc1O	i	13*	i	i	i	-7	177%*	i	33%*	i	i	122%*
Cc1ccc(NC2CCCN(C(=O)CSc3ccccn3)C2)cc1C (configuration not stated)	i	i	i	i	i	-38	·	·	·	·	·	·
Nc1cc(Cl)ccc1Nc1ccncc1	i	i	i	i	i	-1	·	·	·	·	·	·
CN1CCN(c2ccc([N+](=O)[O-])cc2C(=O)c2ccccc2)CC1	i	i	i	i	i	16	·	·	·	·	·	·
OC(COc1ccccc1)CN1CCC(Cc2ccccc2)CC1 (configuration not stated)	i	i	i	i	i	9	·	·	·	·	·	·
CC(C)Oc1ccc(C(CCN)C2CCCCC2)cc1 (configuration not stated)	-6.7*	i	i	i	i	21	·	·	·	·	i	i	TRPC4 sel inh 2=51%*;TRPC4 spec=i;HEK293 MPD ctr 2-1=i;HEK293 MPD ctr-1=i
CCOc1ccc(S(=O)(=O)N2CCCCC2)cc1NC(=O)c1c(CC)noc1C	i	i	i	i	i	·	·	·	·	·	·	·
Cc1ccc(N(C(=O)c2csnn2)C(C(=O)NC2CCCCC2)c2ccccn2)cc1C (configuration not stated)	i	i	i	i	i	-40	·	·	·	·	·	·
O=[N+]([O-])c1cc([N+](=O)[O-])c2c(=Nc3ccccc3)n(-c3ccccc3)n(O)c2c1	-7.2*	i	i	i	i	13	·	·	·	·	i	i	TRPC4 sel inh 2=50%*;TRPC4 spec=-13%*;HEK293 MPD ctr 2-1=i;HEK293 MPD ctr-1=-184%*
O=C(NCCCN1CCOCC1)C(=O)N/N=C/c1ccc2c(c1)OCO2	-8.3*	i	i	i	i	4	·	·	·	·	i	i	TRPC4 sel inh 2=i;TRPC4 spec=i;HEK293 MPD ctr 2-1=i;HEK293 MPD ctr-1=i
O=C(Nc1cccc(S(=O)(=O)C(F)F)c1)c1ccc(Cl)c(S(=O)(=O)N2CCOCC2)c1	-6.1*	i	i	i	i	-3	i	i	i	i	i	i
CCCN(CCC)CCNC(=O)C1(O)c2ccccc2NC(=O)N1c1cccc(OC)c1 (configuration not stated)	i	i	i	i	i	-5	·	·	·	·	·	·
COc1ccc(C)c2sc(N(CCCN(C)C)C(=O)c3ccc4c(c3)OCCO4)nc12	-6.9*	i	i	i	i	·	·	·	·	·	52%*	i	TRPC4 sel inh 2=47%*;TRPC4 spec=i;HEK293 MPD ctr 2-1=i;HEK293 MPD ctr-1=i
Nc1nonc1-n1nnc(C(=O)N/N=C/c2ccccc2F)c1CN1CCc2ccccc21	i	i	i	i	i	-14	·	·	·	·	·	·
O=c1c2ccccc2nc(-c2ccc(Cl)c(Cl)c2)n1O	i	i	i	i	i	-4	·	·	·	·	·	·
COc1cc2cccc(OC)c(=O)c2c(O)c1OC	i	i	i	i	i	5	·	·	·	·	·	·
CCOC1=C/C(=C/c2c(N)n3nc(-c4ccccc4)sc3nc2=O)C=CC1=O	-5.3*	13*	i	i	i	-11	428%*	140%*	52%*	i	i	73%*
COc1cccc(CNC2CCCCCCC2)c1OC	-7.2*	i	i	i	i	6	·	·	·	·	62%*	·	TRPC4 sel inh 2=75%*;TRPC4 spec=23%*;HEK293 MPD ctr 2-1=39%*;HEK293 MPD ctr-1=9.3%*
COc1cc(CN2CCN(S(=O)(=O)c3ccccc3)CC2)cc(OC)c1OC	i	i	i	i	i	-12	·	·	·	·	·	·

Source: PubChem BioAssay
